We go through 21 molecules from ChEMBL document CHEMBL4190344, “Synthesis of substituted phenanthrene-9-benzimidazole conjugates: Cytotoxicity evaluation and apoptosis inducing studies” (Eur J Med Chem, 2017).

Active and inactive are the calls of the source. The calls are words filed in the database; no cut-off is given here.

Experiment [1] deals with DU-145. Kind of experiment: Cytotoxicity in human DU145 cells incubated for 48 hrs by MTT assay. The format is functional, cell-based. To be noted: DU-145, 48 h. An outline of the steps:
(§1)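 Cells (1 × 10^4/well) were seeded in medium with 10% FBS and left 24 h at 37 °C. Compound diluted in medium was then added, alongside a vehicle control, for 48 h. MTT (5 mg/mL stock) was added for 4 h, formazan dissolved in DMSO and absorbance read at 570 nm. IC50 taken as the concentration giving 50% inhibition.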
On the technique in general: Formazan colour is commonly taken as a measure of viable cells.

Experiment [2] concerns HCT-116. Kind of experiment: Cytotoxicity in human HCT116 cells incubated for 48 hrs by MTT assay. The format is functional, cell-based. As to conditions: HCT-116, 48 h. In a few lines: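 Cells (1 × 10^4/well) were seeded in medium with 10% FBS and left 24 h at 37 °C. Compound diluted in medium was then added, alongside a vehicle control, for 48 h. MTT (5 mg/mL stock) was added for 4 h, formazan dissolved in DMSO and absorbance read at 570 nm.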

Experiment [3] deals with BT-549. Kind of experiment: Cytotoxicity in human BT549 cells incubated for 48 hrs by MTT assay. To be noted: BT-549, 48 h. Format: functional, cell-based. In a few lines:
as §1

For experiment [4], the system named is PC-3. Kind of experiment: Cytotoxicity in human PC3 cells incubated for 48 hrs by MTT assay. The format is functional, cell-based. As to conditions: PC-3, 48 h. An outline of the steps: as §1
Experiment [5] has as its system MDA-MB-453. Kind of experiment: Cytotoxicity in human MDA-MB-453 cells incubated for 48 hrs by MTT assay. Format: functional, cell-based. As to conditions: MDA-MB-453, 48 h. An outline of the steps:
as §1

Experiment [6] deals with HCT-15. Kind of experiment: Cytotoxicity in human HCT15 cells incubated for 48 hrs by MTT assay. The format is functional, cell-based. To be noted: HCT-15, 48 h. In a few lines: as §1
Experiment [7] relates to Calf thymus DNA. Kind of experiment: Binding affinity to calf thymus DNA assessed as increase in relative viscosity of DNA-compound complex at 5 uM by viscometry. As to conditions: Bos taurus. The format is nucleic-acid assay. In a few lines:
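Viscosity titration of test compound (5 µM) into CT-DNA (50 µM) in 100 mM Tris-HCl pH 7.0. Rolling-ball viscometer, ball fall time read at angles of 20° to 70°, Peltier-held temperature, viscosity calculated at 25 °C.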

Usually IC50 stands for the concentration at which inhibition is half-maximal. For the molecule `COc1cc2cc(-c3nc4cc(Cl)ccc4n3Cc3ccccc3)c3cc(OC)c(OC)cc3c2cc1OC`, the IC50 is above 20 µM in experiment [1]; above 20 µM in experiment [2]; above 20 µM in experiment [3]; 11.5 µM in experiment [4]; 17.3 µM in experiment [5]; 10.3 µM in experiment [6].

With `COc1cc2cc(-c3nc4ccc(Cl)cc4[nH]3)c3cc(OC)c(OC)cc3c2cc1OC`, the IC50 in experiment [1] was above 20 µM; in experiment [2] it was above 20 µM; in experiment [3], above 20 µM; in experiment [4], 18.9 µM; in experiment [5] it was 9.42 µM; in experiment [6] it was above 20 µM.

Take `COc1cc2cc(-c3nc4ccc(C(=O)O)cc4[nH]3)c3cc(OC)c(OC)cc3c2cc1OC`: the IC50 in experiment [1] was 12.7 µM; in experiment [2] it was 9.92 µM; in experiment [3], above 20 µM; in experiment [4], 10.2 µM; in experiment [5] it was 10.6 µM; in experiment [6] it was 8.34 µM.

`COc1cccc2c1C(=O)c1c(O)c3c(c(O)c1C2=O)C[C@@](O)(C(=O)CO)C[C@@H]3O[C@H]1C[C@H](N)[C@H](O)[C@H](C)O1` [DOXORUBICIN] came in with an IC50 in experiment [1] of 1.91 µM. In experiment [7], the outcome was Active.

With `CN1CCN(c2ccc3[nH]c(-c4ccc5[nH]c(-c6ccc(O)cc6)nc5c4)nc3c2)CC1`, the result in experiment [7] was inactive.

As for `COc1cc2cc(-c3nc4ccc(C)cc4[nH]3)c3cc(OC)c(OC)cc3c2cc1OC`, the IC50 in experiment [1] is 8.21 µM; in experiment [2], above 20 µM; in experiment [3], above 20 µM; in experiment [4], above 20 µM; in experiment [5], above 20 µM; in experiment [6], above 20 µM.

`O=c1[nH]cc(F)c(=O)[nH]1` [FLUOROURACIL]: the IC50 came to 2.18 µM in experiment [1] and 8.62 µM in experiment [2].

Regarding `COC(=O)Nc1nc2cc(C(=O)c3cccs3)ccc2[nH]1` [NOCODAZOLE], the IC50 was 1.14 µM in experiment [1], 1.06 µM in experiment [2], 1.84 µM in experiment [4] and 0.91 µM in experiment [5].

With `COc1ccc2cc(-c3nc4ccccc4[nH]3)c3cc(OC)c(OC)cc3c2c1`, the IC50 was 17.2 µM in experiment [1]; above 20 µM in experiment [2]; 11.4 µM in experiment [3]; above 20 µM in experiment [4]; above 20 µM in experiment [5]; above 20 µM in experiment [6].

Take `COc1ccc2cc(-c3nc4cc(Cl)ccc4n3Cc3ccccc3)c3cc(OC)c(OC)cc3c2c1`: the IC50 in experiment [1] was above 20 µM; in experiment [2] it was above 20 µM; in experiment [3] it was above 20 µM; in experiment [4] it was above 20 µM; in experiment [5] it was 7.2 µM; in experiment [6], 14.1 µM.

In the case of `COc1ccc2cc(-c3nc4ccc(Cl)cc4[nH]3)c3cc(OC)c(OC)cc3c2c1`, the IC50 in experiment [1] was above 20 µM; in experiment [2], 11.3 µM; in experiment [3], 14.2 µM; in experiment [4], 7.24 µM; in experiment [5], above 20 µM; in experiment [6] it was above 20 µM. Moreover, the outcome in experiment [7] was Active.

As for `COc1cc2cc(-c3nc4ncc(Br)cc4[nH]3)c3cc(OC)c(OC)cc3c2cc1OC`, the IC50 is 10 µM in experiment [1]; above 20 µM in experiment [2]; above 20 µM in experiment [3]; above 20 µM in experiment [4]; above 20 µM in experiment [5]; above 20 µM in experiment [6].

As to `COc1cc2cc(-c3nc4cc(C)cc(C)c4[nH]3)c3cc(OC)c(OC)cc3c2cc1OC`, the IC50 in experiment [1] was above 20 µM; in experiment [2] it was above 20 µM; in experiment [3], 7.15 µM; in experiment [4], 18.3 µM; in experiment [5], above 20 µM; in experiment [6] it was above 20 µM.

Regarding `COc1ccc2cc(-c3nc4ncc(Br)cc4[nH]3)c3cc(OC)c(OC)cc3c2c1`, the IC50 in experiment [1] was above 20 µM; in experiment [2], above 20 µM; in experiment [3], 7.91 µM; in experiment [4], 11.3 µM; in experiment [5], above 20 µM; in experiment [6] it was above 20 µM.

Take `CC[n+]1c(-c2ccccc2)c2cc(N)ccc2c2ccc(N)cc21`: the result in experiment [7] was Active.

With `COc1cc2cc(-c3nc4ccccc4[nH]3)c3cc(OC)c(OC)cc3c2cc1OC`, the IC50 was 18.9 µM in experiment [1]; above 20 µM in experiment [2]; above 20 µM in experiment [3]; 12.8 µM in experiment [4]; above 20 µM in experiment [5]; above 20 µM in experiment [6].

As to `COc1ccc2nc(-c3cc4cc(OC)c(OC)cc4c4cc(OC)c(OC)cc34)[nH]c2c1`, the IC50 is above 20 µM in experiment [1]; 8.91 µM in experiment [2]; 11.5 µM in experiment [3]; 13.1 µM in experiment [4]; 9.98 µM in experiment [5]; 10.2 µM in experiment [6].

With `COC(=O)c1ccc2nc(-c3cc4cc(OC)c(OC)cc4c4cc(OC)c(OC)cc34)[nH]c2c1`, the IC50 in experiment [1] is 17.2 µM; in experiment [2], above 20 µM; in experiment [3] it was above 20 µM; in experiment [4], 16.7 µM; in experiment [5], above 20 µM; in experiment [6], above 20 µM.

For the molecule `COc1cc2cc(-c3nc4ccc(F)cc4[nH]3)c3cc(OC)c(OC)cc3c2cc1OC`, the IC50 is above 20 µM in experiment [1]; above 20 µM in experiment [2]; 10.8 µM in experiment [3]; 14.6 µM in experiment [4]; above 20 µM in experiment [5]; 9.42 µM in experiment [6].

`COc1cc2cc(-c3nc4cc(Cl)ccc4n3Cc3cc(C)cc(C)c3)c3cc(OC)c(OC)cc3c2cc1OC`: the IC50 in experiment [1] is above 20 µM; in experiment [2] it was above 20 µM; in experiment [3] it was above 20 µM; in experiment [4], 12.8 µM; in experiment [5], 16.5 µM; in experiment [6], 15.6 µM.

Regarding `COc1cc2cc(-c3nc4ccc(Br)cc4[nH]3)c3cc(OC)c(OC)cc3c2cc1OC`, the IC50 was above 20 µM in experiment [1]; above 20 µM in experiment [2]; above 20 µM in experiment [3]; 15.7 µM in experiment [4]; 15.1 µM in experiment [5]; above 20 µM in experiment [6].
